Test results: ChEMBL document CHEMBL5724801, “EUbOPEN Chemogenomics Library - Multiplex” (2024)
Where “and” joins values, the source holds several entries; their conditions need not be identical. Identical values can stand only once.

Experiments:
HEK-293T = assay: Multiplex assay against HEK293T; assay type: toxicity, cell-based; conditions: human
Summary of the method: (§1)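 Live cells carried four stains from seeding: Hoechst33342, BioTracker Green Microtubule Cytoskeleton Dye, MitoTracker Red and Annexin V Alexa Fluor 680. They were imaged on a CQ1 microscope at 37°C and 5% CO2 after compound addition. Using CellPathfinder machine-learning gating, cells were split into Hoechst high-intensity objects or normal cells, normal cells into healthy, pyknosed or fragmented nuclei, and pyknosed cells into mitotic or apoptotic; tubulin, mitochondrial-mass and membrane-permeability phenotypes are per cents of healthy-nucleus cells.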

U2OS = assay: Multiplex assay against U2OS; assay type: toxicity, cell-based; conditions: human; summary of the method: as §1
[1] = 24 h, 1 µM, compound concentration 1 uM
[2] = 24 h, 10 µM, compound concentration 10 uM
[3] = 48 h, 1 µM, compound concentration 1 uM
[4] = 48 h, 10 µM, compound concentration 10 uM
[5] = 12 h, 1 µM, compound concentration 1 uM
[6] = 12 h, 10 µM, compound concentration 10 uM

COc1cc(NC(=O)CCN2CCC(OC(=O)Nc3ccccc3-c3ccccc3)CC2)c(Cl)cc1CNC[C@H](O)c1ccc(O)c2[nH]c(=O)ccc12 [BATEFENTEROL]
Population Tubulin-Different-Phenotype (%) (HEK-293T; [1]): 35% and 27%
Total Cell Count (HEK-293T; [1]): 527 and 403
Population Membrane Permeable-Phenotype (%) (HEK-293T; [2]): 0%
Population Mitochondria Different-Phenotype (%) (HEK-293T; [2]): 100% and 89%
Population Normal (%) (HEK-293T; [2]): 66% and 93%
Population Pyknosed Nuclei (%) (HEK-293T; [2]): 0% and 19%
Population Tubulin-Different-Phenotype (%) (HEK-293T; [2]): 100% and 78%
Population Apoptotic (%) (HEK-293T; [3]): 35% and 51%
Population Fragmented Nuclei (%) (HEK-293T; [3]): 15% and 13%
Population Healthy Nuclei (%) (HEK-293T; [3]): 75% and 79%
Population Hoechst High Intensity Objects (%) (HEK-293T; [3]): 3%
Population Membrane Permeable-Phenotype (%) (HEK-293T; [3]): 0%
Population Mitochondria Different-Phenotype (%) (HEK-293T; [3]): 36% and 42%
Population Mitotic Cells (%) (HEK-293T; [3]): 65% and 48%
Population Normal (%) (HEK-293T; [3]): 96%
Population Pyknosed Nuclei (%) (HEK-293T; [3]): 8% and 6%
Population Tubulin-Different-Phenotype (%) (HEK-293T; [3]): 17%
Total Cell Count (HEK-293T; [3]): 744 and 547
Population Apoptotic (%) (HEK-293T; [4]): 100% and 57%
Population Hoechst High Intensity Objects (%) (HEK-293T; [4]): 7%
Population Membrane Permeable-Phenotype (%) (HEK-293T; [4]): 0%
Population Mitochondria Different-Phenotype (%) (HEK-293T; [4]): 66% and 76%
Population Normal (%) (HEK-293T; [4]): 92%
Population Pyknosed Nuclei (%) (HEK-293T; [4]): 16% and 11%
Population Tubulin-Different-Phenotype (%) (HEK-293T; [4]): 66% and 74%
Population Apoptotic (%) (U2OS; [5]): 68% and 85%
Population Fragmented Nuclei (%) (U2OS; [5]): 29% and 14%
Population Healthy Nuclei (%) (U2OS; [5]): 49% and 78%
Population Hoechst High Intensity Objects (%) (U2OS; [5]): 4% and 1%
Population Membrane Permeable-Phenotype (%) (U2OS; [5]): 5% and 9%
Population Mitochondria Different-Phenotype (%) (U2OS; [5]): 5% and 6%
Population Mitotic Cells (%) (U2OS; [5]): 31% and 14%
Population Normal (%) (U2OS; [5]): 95% and 98%
Population Pyknosed Nuclei (%) (U2OS; [5]): 21% and 7%
Population Tubulin-Different-Phenotype (%) (U2OS; [5]): 4% and 7%
Total Cell Count (U2OS; [5]): 159 and 98
Population Apoptotic (%) (U2OS; [6]): 72% and 88%
Population Fragmented Nuclei (%) (U2OS; [6]): 37% and 18%
Population Healthy Nuclei (%) (U2OS; [6]): 44% and 59%
Population Hoechst High Intensity Objects (%) (U2OS; [6]): 6% and 7%
Population Membrane Permeable-Phenotype (%) (U2OS; [6]): 60% and 57%
Population Mitochondria Different-Phenotype (%) (U2OS; [6]): 67% and 95%
Population Mitotic Cells (%) (U2OS; [6]): 27% and 11%
Population Normal (%) (U2OS; [6]): 93% and 92%
Population Pyknosed Nuclei (%) (U2OS; [6]): 18% and 22%
Population Tubulin-Different-Phenotype (%) (U2OS; [6]): 75% and 97%
Total Cell Count (U2OS; [6]): 196 and 82
Population Apoptotic (%) (U2OS; [1]): 74% and 100%
Population Fragmented Nuclei (%) (U2OS; [1]): 27% and 12%
Population Healthy Nuclei (%) (U2OS; [1]): 55% and 75%
Population Hoechst High Intensity Objects (%) (U2OS; [1]): 2% and 1%
Population Membrane Permeable-Phenotype (%) (U2OS; [1]): 9% and 5%
Population Mitochondria Different-Phenotype (%) (U2OS; [1]): 9% and 6%
Population Mitotic Cells (%) (U2OS; [1]): 25% and 0%
Population Normal (%) (U2OS; [1]): 97% and 98%
Population Pyknosed Nuclei (%) (U2OS; [1]): 17% and 11%
Population Tubulin-Different-Phenotype (%) (U2OS; [1]): 5% and 2%
Total Cell Count (U2OS; [1]): 182 and 103
Population Apoptotic (%) (U2OS; [2]): 79% and 73%
Population Fragmented Nuclei (%) (U2OS; [2]): 38% and 29%
Population Healthy Nuclei (%) (U2OS; [2]): 38% and 42%
Population Hoechst High Intensity Objects (%) (U2OS; [2]): 4% and 9%
Population Membrane Permeable-Phenotype (%) (U2OS; [2]): 32% and 52%
Population Mitochondria Different-Phenotype (%) (U2OS; [2]): 59% and 91%
Population Mitotic Cells (%) (U2OS; [2]): 20% and 26%
Population Normal (%) (U2OS; [2]): 95% and 90%
Population Pyknosed Nuclei (%) (U2OS; [2]): 22% and 27%
Population Tubulin-Different-Phenotype (%) (U2OS; [2]): 44% and 91%
Total Cell Count (U2OS; [2]): 199 and 93
Population Apoptotic (%) (U2OS; [3]): 82% and 85%
Population Fragmented Nuclei (%) (U2OS; [3]): 26% and 17%
Population Healthy Nuclei (%) (U2OS; [3]): 54% and 64%
Population Hoechst High Intensity Objects (%) (U2OS; [3]): 3% and 4%
Population Membrane Permeable-Phenotype (%) (U2OS; [3]): 3%
Population Mitochondria Different-Phenotype (%) (U2OS; [3]): 5% and 1%
Population Mitotic Cells (%) (U2OS; [3]): 17% and 14%
Population Normal (%) (U2OS; [3]): 96% and 95%
Population Pyknosed Nuclei (%) (U2OS; [3]): 19% and 17%
Population Tubulin-Different-Phenotype (%) (U2OS; [3]): 3% and 1%
Total Cell Count (U2OS; [3]): 242 and 123
Population Apoptotic (%) (U2OS; [4]): 92% and 94%
Population Fragmented Nuclei (%) (U2OS; [4]): 41% and 29%
Population Healthy Nuclei (%) (U2OS; [4]): 39% and 32%
Population Hoechst High Intensity Objects (%) (U2OS; [4]): 6% and 10%
Population Membrane Permeable-Phenotype (%) (U2OS; [4]): 31% and 38%
Population Mitochondria Different-Phenotype (%) (U2OS; [4]): 43% and 70%
Population Mitotic Cells (%) (U2OS; [4]): 7% and 5%
Population Normal (%) (U2OS; [4]): 93% and 89%
Population Pyknosed Nuclei (%) (U2OS; [4]): 18% and 37%
Population Tubulin-Different-Phenotype (%) (U2OS; [4]): 23% and 48%
Total Cell Count (U2OS; [4]): 221 and 105
